The test system of one experiment is HDAC isoforms. The settings on record: cited from earlier work.
Experiment [1] relates to global H3K9 acetylation in HCT116 cells. The experiment can be described thus: Western blot of global histone H3K9 acetylation. In kind it is cell-based. The settings on record: HCT116, 24 hours, 100 nM and 1 μM; for induction of global H3K9 (H3) acetylation: 10 nM; for concentration at which increase of global H3K9 acetylation was observed: tested at 10 nM. An outline of the steps:
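HCT116 cells exposed 24 hours to test compound at 10 nM, 100 nM or 1 μM, or to DMSO. Lysed in RIPA buffer (50 mmol/L Tris-HCl, 1% NP-40, 0.25% deoxycholate, 150 mmol/L NaCl, 50 mmol/L NaF). Protein quantified by DC assay, 30 μg/lane run on SDS-PAGE. Blots probed for acetyl-H3 with β-actin loading control, detected by dye-conjugated secondaries on infrared scanner.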
Background: A western blot detects proteins with antibodies after separation by electrophoresis.

For experiment [2], the system named is HCT116 colorectal cancer cell line. The experiment can be described thus: Cytoproliferation. The experiment is classed as cell-based. The settings on record: for effect on cell growth: HCT116, 96 hours, up to the highest concentration tested, 5 μM; for effect on cytoproliferation at lower concentrations: HCT116, 0.01, 0.1 and 1.0 nM (data not shown). An outline of the steps: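 HCT116 colorectal carcinoma cells seeded at 3×10⁴ cells/well in quadruplicate, attached overnight. Medium then replaced with fresh medium containing test compound; incubated 96 hours at 37 °C, 5% CO₂. CellTiter 96 One Solution MTS reagent added for 1.5 h at 37 °C, absorbance read at 490 nm. Points are mean of two experiments, 4 replicates each, with SEM.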

The target in a further experiment is T1, recombinant HDAC6 (Homo sapiens, UniProt Q9UBN7).
T1 sequence (Q9UBN7 1-1215): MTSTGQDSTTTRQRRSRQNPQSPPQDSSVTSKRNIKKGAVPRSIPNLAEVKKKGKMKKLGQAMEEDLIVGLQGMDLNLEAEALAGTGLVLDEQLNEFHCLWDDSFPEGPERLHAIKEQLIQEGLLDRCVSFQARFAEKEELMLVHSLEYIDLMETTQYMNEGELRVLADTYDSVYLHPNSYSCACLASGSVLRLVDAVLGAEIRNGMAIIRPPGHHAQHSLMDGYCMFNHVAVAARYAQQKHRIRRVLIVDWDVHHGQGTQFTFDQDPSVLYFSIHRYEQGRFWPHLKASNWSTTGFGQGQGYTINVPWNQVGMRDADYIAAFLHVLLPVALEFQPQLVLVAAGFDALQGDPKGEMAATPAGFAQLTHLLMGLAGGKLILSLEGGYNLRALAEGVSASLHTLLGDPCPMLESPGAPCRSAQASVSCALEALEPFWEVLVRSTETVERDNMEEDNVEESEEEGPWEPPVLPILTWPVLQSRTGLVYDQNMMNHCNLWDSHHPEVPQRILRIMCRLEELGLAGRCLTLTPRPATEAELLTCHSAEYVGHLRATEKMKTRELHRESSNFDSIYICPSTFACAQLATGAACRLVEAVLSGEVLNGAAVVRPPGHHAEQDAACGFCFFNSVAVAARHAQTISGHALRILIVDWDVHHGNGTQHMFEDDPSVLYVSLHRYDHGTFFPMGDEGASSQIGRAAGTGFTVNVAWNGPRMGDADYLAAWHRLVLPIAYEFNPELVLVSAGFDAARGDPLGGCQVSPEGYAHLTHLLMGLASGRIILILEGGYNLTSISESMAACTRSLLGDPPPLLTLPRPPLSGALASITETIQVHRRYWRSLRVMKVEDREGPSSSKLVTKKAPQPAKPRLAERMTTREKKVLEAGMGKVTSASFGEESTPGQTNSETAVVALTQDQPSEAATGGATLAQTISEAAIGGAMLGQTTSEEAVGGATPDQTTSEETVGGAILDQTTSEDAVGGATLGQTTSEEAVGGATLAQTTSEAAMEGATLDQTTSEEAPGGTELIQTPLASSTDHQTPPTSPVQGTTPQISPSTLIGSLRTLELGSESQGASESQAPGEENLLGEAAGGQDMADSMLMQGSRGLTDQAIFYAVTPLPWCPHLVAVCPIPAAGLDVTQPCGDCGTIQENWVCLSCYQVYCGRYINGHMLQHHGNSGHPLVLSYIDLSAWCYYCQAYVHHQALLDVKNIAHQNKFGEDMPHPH
The experiment is described as follows: Fluorimetric HDAC activity assay, recombinant HDAC6. The settings on record: 0–5 μM. The experiment is classed as biochemical.

A further experiment concerns the target recombinant HDAC1 (Homo sapiens, UniProt Q13547). The experiment is described as follows: Fluorimetric HDAC activity assay, recombinant HDAC1. In kind it is biochemical. As to conditions: at 0.1 μM, 1 hour.
The test system of a further experiment is human cancer cells. The settings on record: cited from earlier work.

Structures are written as SMILES. “Also recorded” adds a separate entry of the source. Bounds are passed on as bounds.

recombinant HDAC1, sequence (Q13547 whole entry): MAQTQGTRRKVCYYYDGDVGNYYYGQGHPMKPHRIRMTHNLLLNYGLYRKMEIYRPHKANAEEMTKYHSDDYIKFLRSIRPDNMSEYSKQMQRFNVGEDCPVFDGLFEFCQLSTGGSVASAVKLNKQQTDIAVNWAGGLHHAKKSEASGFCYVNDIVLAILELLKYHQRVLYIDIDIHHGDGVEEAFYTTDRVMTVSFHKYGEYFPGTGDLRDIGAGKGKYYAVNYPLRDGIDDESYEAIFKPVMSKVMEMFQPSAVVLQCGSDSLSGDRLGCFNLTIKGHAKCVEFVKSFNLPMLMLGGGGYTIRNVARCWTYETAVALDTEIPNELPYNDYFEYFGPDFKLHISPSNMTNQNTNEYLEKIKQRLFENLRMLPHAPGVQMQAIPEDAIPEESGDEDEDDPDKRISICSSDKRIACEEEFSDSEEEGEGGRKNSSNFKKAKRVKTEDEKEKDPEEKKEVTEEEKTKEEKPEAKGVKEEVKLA

On to `CCCCCCCC(=O)SCCC=CC1CC(=O)NCc2nc(cs2)C2=NC(C)(CS2)C(=O)NC(C(C)C)C(=O)O1` (single isomer, unassigned) [enantiomer of largazole], for which, in the experiment with HDAC isoforms, the “potency in inhibiting HDAC isoforms relative to largazole” value is on record as “three times less potent”.
As for `CCCCCCCC(=O)SCC/C=C/[C@@H]1CC(=O)NCc2nc(cs2)C2=N[C@](C)(CS2)C(=O)N[C@@H](C(C)C)C(=O)O1` [Analogue 12], the “induction of global H3K9 (H3) acetylation” value (shortened to “induction of global H3K9”) in experiment [1] was “very little induction; also recorded: slight increase; also recorded: no change; also recorded: slight induction”. Also, the “effect on cell growth” value in experiment [2] is “minimal effect”.
Consider `CCCCCCCC(=O)SCC/C=C/[C@@H]1CC(=O)NCc2nc(cs2)C2=N[C@@](C)(CS2)C(=O)N[C@H](Cc2cccc3ccccc23)C(=O)O1` [Analogue 16a], for which, at recombinant HDAC6, the “HDAC6 specific inhibition (comparison among analogues)” value was “least amount”. Moreover, in experiment [1], the “induction of global H3K9” value is on record as “very little induction; also recorded: no change; also recorded: failed to induce”. Also, in experiment [2], the “effect on cell growth” value is “minimal effect; also recorded: no effect”.
With `C=CCC1NC(=O)C2(C)CSC(=N2)c2csc(n2)CNC(=O)CC(C=CCCSC(=O)CCCCCCC)OC1=O` (stereo not shown) [Analogue 16b], in experiment [1], the “induction of global H3K9” value was “greatest induction; also recorded: robust induction” and the “concentration at which increase of global H3K9 acetylation was observed” value (from here on “concentration at which increase”) turned out to be 100 nM. Besides, in experiment [2], the “effect on cytoproliferation at lower concentrations” value is “No significant effect” and the “effect on cell growth” value is listed as “significant effect”.
As to `CCCCCCCC(=O)SCC/C=C/[C@@H]1CC(=O)NCc2nc(cs2)C2=N[C@@](C)(CS2)C(=O)N[C@@H](Cc2cccc3ccccc23)C(=O)O1` [Analogue 16c], the “inhibition of HDAC1 activity” value at recombinant HDAC1 is reported as “about 15%”. In addition, in experiment [1], the “induction of global H3K9” value is “greatest induction; also recorded: robust induction” and the “concentration at which increase” value worked out at 10 nM. Moreover, in experiment [2], the “effect on cytoproliferation at lower concentrations” value is on record as “No significant effect” and the “effect on cell growth” value is listed as “significant effect”.
Take `CCCCCCCC(=O)SCCC=CC1CC(=O)NCc2nc(cs2)C2=NC(C)(CS2)C(=O)NC(C(C)C)C(=O)O1` (stereo not shown) [C-2 epimer of largazole]: in the experiment with HDAC isoforms, the “inhibitory potency against HDAC isoforms” value was “sub-micromolar”.
Turning to `CCCCCCCC(=O)SCCC=CC1CC(=O)NCc2nc(cs2)C2=NC(C)(CS2)C(=O)NC(Cc2ccc(O)cc2)C(=O)O1` [L-tyrosine analogue], the “selectivity toward human cancer cells over normal cells” value in the experiment with human cancer cells was 100 fold.
Broadly, the GI50 is the concentration giving 50% growth inhibition. The low end stands for more potent growth inhibition, the high end for less potent growth inhibition. Consider `CCCCCCCC(=O)SCC/C=C/[C@@H]1CC(=O)NCc2nc(cs2)C2=N[C@@](C)(CS2)C(=O)N[C@@H](C(C)C)C(=O)O1` [largazole, reference compound], for which, in experiment [1], the “concentration at which increase” value amounted to 10 nM. In addition, the GI50 in experiment [2] (Homo sapiens, HCT-116, 96 h) is under 0.01 µM.

Values taken from article PMC4188730 (European journal of medicinal chemistry, 2014).
